The values that follow come from ChEMBL document CHEMBL4396915, “Synthesis of new thiazolyl-pyrazolyl-1,2,3-triazole derivatives as potential antimicrobial agents” (2019).

Molecules are shown by their SMILES. Values after ≈ are worked out from the molar mass of the structure shown. Active and inactive are the calls of the source. The rule behind the calls is not given here.

Common to all, as to assay type: functional
The test system of test [1] is Rhodotorula glutinis. Kind of test: Antifungal activity against Rhodotorula glutinis NCIM 3168 assessed as inhibition of fungal growth incubated for 48 to 72 hrs by broth microdilution susceptibility method. In outline: (§1)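 Tube micro-dilution in Sabouraud liquid medium. Stocks were made in DMSO and serially diluted twofold in broth to final […]. Tubes inoculated with organisms grown in potato dextrose broth and held 48-72 h at 30 C. MIC is the lowest concentration with no growth. DMSO and uninoculated-media controls were included, in triplicate.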

In test [2] the test system is Candida albicans. Kind of test: Antifungal activity against Candida albicans NCIM 3100 assessed as zone of inhibition at 80 ug/well incubated for 48 to 72 hrs by agar well diffusion method. The conditions noted are these: read-out: IZ. In short, it runs like this: (§2)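 Fungi kept on potato dextrose agar slants and grown in potato dextrose broth. 500 microlitres of 48-72 h spore suspension swabbed onto Mueller Hinton agar. Compounds in DMSO loaded into 5 mm wells, with a DMSO vehicle plate and fluconazole/ravuconazole positive-control plate. Incubated 48-72 h at 30 C. Clear zone measured in mm, mean of five replicates.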
For orientation: A growth-free zone around the sample is the usual read-out of agar diffusion tests.

Test [3] concerns Rhodotorula glutinis. Put plainly: Antifungal activity against Rhodotorula glutinis NCIM 3168 assessed as zone of inhibition at 80 ug/well incubated for 48 to 72 hrs by agar well diffusion method. To be noted: read-out: IZ. In short, it runs like this: as §2
In the next test the test system is Escherichia coli. Put plainly: Antibacterial activity against Escherichia coli NCIM 2574 assessed as zone of inhibition at 80 ug/well incubated for 24 to 48 hrs by agar well diffusion method. To be noted: for zone of inhibition at 80 µg/disc: read-out: IZ. In outline:
(§3)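 Strains from NCIM kept on nutrient agar slants at 4 C and grown overnight at 37 C in nutrient broth. 500 microlitres of 24-48 h culture swabbed onto nutrient agar. Compounds in DMSO loaded into 5 mm wells, with a DMSO vehicle plate and streptomycin reference. Incubated 24-48 h at 37 C. Zone of inhibition measured in mm and averaged over 4 replicates.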

In test [4] the test system is Aspergillus niger. Put plainly: Antifungal activity against Aspergillus niger NCIM 504 assessed as inhibition of fungal growth incubated for 48 to 72 hrs by broth microdilution susceptibility method. In outline:
as §1
For orientation: Dilution methods test growth across graded concentrations, often in twofold steps.

In test [5] the test system is Staphylococcus epidermidis. Put plainly: Antibacterial activity against Staphylococcus albus NCIM 2178 assessed as zone of inhibition at 80 ug/well incubated for 24 to 48 hrs by agar well diffusion method. The conditions noted are these: read-out: IZ. In short, it runs like this:
as §3

A further test relates to Proteus mirabilis. Kind of test: Antibacterial activity against Proteus mirabilis NCIM 2388 assessed as zone of inhibition at 80 ug/well incubated for 24 to 48 hrs by agar well diffusion method. In short, it runs like this: as §3
Test [6] relates to Aspergillus niger. Put plainly: Antifungal activity against Aspergillus niger NCIM 504 assessed as zone of inhibition at 80 ug/well incubated for 48 to 72 hrs by agar well diffusion method. The conditions noted are these: read-out: IZ. In outline:
as §2

Test [7] relates to Candida albicans. Kind of test: Antifungal activity against Candida albicans NCIM 3100 assessed as inhibition of fungal growth incubated for 48 to 72 hrs by broth microdilution susceptibility method. In short, it runs like this:
as §1

A word on the MIC: it is the lowest concentration that inhibits growth of the organism.

On to `Cc1ccc(Cn2cc(-c3cn(-c4ccccc4)nc3-c3sc(-c4ccc(Br)cc4)nc3C)nn2)cc1`, for which the minimal inhibitory concentration (MIC) came out at 125 µg/mL (≈ 220 µM) in the test on Rhodotorula glutinis [1] and 31.2 µg/mL (≈ 55.1 µM) in the test with Aspergillus niger [4]. Further, the zone of inhibition at 80 µg/disc turned out to be 14.6 mm in the test on Candida albicans [2]; 13.3 mm in the test on Rhodotorula glutinis [3]; 11.6 mm with Escherichia coli; 12.6 mm in [5]; 12.4 mm in the test with Aspergillus niger [6]. The “inhibition zone (IZ)” value with Proteus mirabilis was “inactive”. Besides, the MIC result in the test on Candida albicans [7] is “inactive”.

With `Cc1ccc(Cn2cc(-c3cn(-c4ccccc4)nc3-c3sc(-c4ccc(Cl)cc4)nc3C)nn2)cc1`, the MIC was 125 µg/mL (≈ 239 µM) in the test on Rhodotorula glutinis [1], 125 µg/mL (≈ 239 µM) in the test with Aspergillus niger [4] and 250 µg/mL (≈ 478 µM) in the test on Candida albicans [7]. Moreover, the zone of inhibition at 80 µg/disc amounted to 13.8 mm in the test on Candida albicans [2]; 11.4 mm in the test with Rhodotorula glutinis [3]; 12.4 mm in the test on Escherichia coli; 12 mm in [5]; 11.4 mm in the test on Aspergillus niger [6]. Further, the “inhibition zone (IZ)” value in the test on Proteus mirabilis was “inactive”.

`Cc1nc(-c2ccc(Cl)cc2)sc1-c1nn(-c2ccccc2)cc1-c1cn(Cc2ccc(F)cc2)nn1`: the MIC in the test with Rhodotorula glutinis [1] was 125 µg/mL (≈ 237 µM); in the test with Aspergillus niger [4] it was 62.5 µg/mL (≈ 119 µM); in the test with Candida albicans [7], 250 µg/mL (≈ 474 µM). Moreover, the zone of inhibition at 80 µg/disc in the test with Candida albicans [2] was 13.8 mm; in the test on Rhodotorula glutinis [3] it was 20 mm; in the test with Escherichia coli, 12.2 mm; in test [5], 11.3 mm; in the test with Aspergillus niger [6] it was 12.5 mm. Further, the “inhibition zone (IZ)” value with Proteus mirabilis is “inactive”.

Consider `Cc1ccc(-c2nc(C)c(-c3nn(-c4ccccc4)cc3-c3cn(Cc4ccc(Br)cc4)nn3)s2)cc1`, for which the MIC in the test on Rhodotorula glutinis [1] was found to be 62.5 µg/mL (≈ 110 µM); with Aspergillus niger [4] it was 31.2 µg/mL (≈ 55.1 µM); in the test on Candida albicans [7], 125 µg/mL (≈ 220 µM). The zone of inhibition at 80 µg/disc with Candida albicans [2] was found to be 14 mm; with Rhodotorula glutinis [3] it was 18.8 mm; in the test on Escherichia coli, 11 mm; in [5], 12.2 mm; with Aspergillus niger [6], 14.4 mm. In the test with Proteus mirabilis, the “inhibition zone (IZ)” value was “inactive”.

For the molecule `Cc1nc(-c2ccc(Cl)cc2)sc1-c1nn(-c2ccccc2)cc1-c1cn(Cc2ccccc2)nn1`, the MIC in the test on Rhodotorula glutinis [1] amounted to 125 µg/mL (≈ 246 µM); with Aspergillus niger [4] it was 31.2 µg/mL (≈ 61.4 µM); in the test on Candida albicans [7], 500 µg/mL (≈ 982 µM). The zone of inhibition at 80 µg/disc in the test with Candida albicans [2] worked out at 15.2 mm; in the test with Rhodotorula glutinis [3], 15.2 mm; in the test on Escherichia coli, 12.8 mm; in [5], 11 mm; in the test with Aspergillus niger [6] it was 12.3 mm. Further, the “inhibition zone (IZ)” value with Proteus mirabilis was “inactive”.

As to `Cc1nc(-c2ccc(F)cc2)sc1-c1nn(-c2ccccc2)cc1-c1cn(Cc2ccc(Br)cc2)nn1`, the MIC in the test with Rhodotorula glutinis [1] stood at 62.5 µg/mL (≈ 109 µM); in the test on Aspergillus niger [4], 125 µg/mL (≈ 219 µM); in the test on Candida albicans [7] it was 125 µg/mL (≈ 219 µM). The zone of inhibition at 80 µg/disc in the test with Candida albicans [2] was found to be 14.4 mm; with Rhodotorula glutinis [3] it was 16.5 mm; in [5], 11.4 mm; in the test with Aspergillus niger [6], 16.8 mm. Besides, the “inhibition zone (IZ)” value with Escherichia coli and in the test with Proteus mirabilis was “inactive” each time.

On to `Cc1ccc(-c2nc(C)c(-c3nn(-c4ccccc4)cc3-c3cn(Cc4ccc(F)cc4)nn3)s2)cc1`, for which the MIC with Rhodotorula glutinis [1] stood at 125 µg/mL (≈ 247 µM); in the test with Aspergillus niger [4] it was 62.5 µg/mL (≈ 123 µM). Moreover, the zone of inhibition at 80 µg/disc with Candida albicans [2] amounted to 12.5 mm; in the test on Rhodotorula glutinis [3] it was 16.2 mm; in the test on Escherichia coli, 10.6 mm; in [5], 11.2 mm; in the test on Aspergillus niger [6], 16.3 mm. In addition, the “inhibition zone (IZ)” value with Proteus mirabilis is “inactive”. For the same molecule, the MIC entry in the test with Candida albicans [7] was “inactive”.

`Cc1nc(-c2ccc(Br)cc2)sc1-c1nn(-c2ccccc2)cc1-c1cn(Cc2ccccc2)nn1`: the MIC in the test on Rhodotorula glutinis [1] is 62.5 µg/mL (≈ 113 µM); in the test with Aspergillus niger [4], 62.5 µg/mL (≈ 113 µM); in the test with Candida albicans [7], 125 µg/mL (≈ 226 µM). The zone of inhibition at 80 µg/disc came out at 14.6 mm with Candida albicans [2]; 16.2 mm in the test on Rhodotorula glutinis [3]; 11.5 mm in the test with Escherichia coli; 14.6 mm in test [5]; 13.4 mm in the test on Aspergillus niger [6]. Moreover, the “inhibition zone (IZ)” value in the test with Proteus mirabilis is “inactive”.
